Reference: ChEMBL document CHEMBL4346658, “sp2-Iminosugar glycolipids as inhibitors of lipopolysaccharide-mediated human dendritic cell activation in vitro and of acute inflammation in mice in vivo” (Eur J Med Chem, 2019)
The source made the active and inactive calls.

Legend:
Dendritic cell [1] = experiment: Antiinflammatory activity in human dendritic cells assessed as CD14-TLR-4 co-localization at 100 uM incubated for 30 mins by DAPI staining based confocal microscopy; assay type: functional
Procedure, shortened: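 Monocyte-derived DCs (10^5 per chamber) on poly-L-lysine-coated chamber slides were treated for 30 min, then washed, fixed and permeabilized. They were stained with goat anti-TLR-4 (5 µg mL⁻¹) plus AF488 anti-goat, and anti-CD14-APC, with DAPI nuclei. Confocal imaging gave the Pearson CD14/TLR-4 colocalization coefficient per field of 15–20 cells, from two independent assays.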

Dendritic cell [2] = experiment: Antiinflammatory activity in human dendritic cells assessed as reduction in LPS-induced TNFalpha production at 100 uM cotreated with LPS measured after 24 hrs by ELISA; assay type: functional, cell-based
Procedure, shortened: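 DCs came from human blood monocytes (Ficoll/Percoll) cultured 5 days with GM-CSF 50 ng ml⁻¹ and IL-4 10 ng ml⁻¹, in RPMI/10% FCS at 37 °C and 5% CO₂. Cells (10^5 per 200 µL) got E. coli K12 LPS (100 ng mL⁻¹) plus compound at the same time. After 24 h, supernatant TNF-α was measured by ELISA, with at least 3 donors and mean ± SEM.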

Dendritic cell [3] = experiment: Antiinflammatory activity in human dendritic cells assessed as reduction in LPS-induced TNFalpha production at 100 uM pretreated with LPS for 30 mins followed by compound addition measured after 24 hrs by ELISA; assay type: functional, cell-based
Procedure, shortened: (§1)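 Monocyte-derived DCs (10^5 per 200 µL) were stimulated with ultrapure E. coli K12 LPS (100 ng mL⁻¹). Compound was added 0.5, 2, 4 or 6 h after LPS. TNF-α in the supernatant was measured by ELISA 24 h after stimulation, as mean ± SD of more than 3 independent assays.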

Dendritic cell [4] = experiment: Antiinflammatory activity in human dendritic cells assessed as reduction in LPS-induced CD83 expression on cell surface at 100 uM pretreated with LPS upto 6 hrs followed by compound addition measured after 24 hrs by FACS analysis; assay type: functional, cell-based
Dendritic cell [5] = experiment: Antiinflammatory activity in human dendritic cells assessed as reduction in LPS-induced CD86 expression on cell surface at 100 uM pretreated with LPS upto 6 hrs followed by compound addition measured after 24 hrs by FACS analysis; assay type: functional, cell-based
Dendritic cell [6] = experiment: Antiinflammatory activity in human dendritic cells assessed as reduction in LPS-induced TNFalpha production at 100 uM pretreated with LPS up to 6 hrs followed by compound addition measured after 24 hrs by ELISA; assay type: functional, cell-based; procedure, shortened: as §1
Dendritic cell [7] = experiment: Antiinflammatory activity in human dendritic cells assessed as reduction in CD14 receptor cell surface expression at 100 uM incubated for 30 mins by flow cytometric analysis; assay type: functional, cell-based
Procedure, shortened: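 Monocyte-derived DCs (10^5 in 200 µL complete medium) were exposed for 30 min at 37 °C without LPS. They were then washed, held on ice, stained with anti-CD14-PE, and surface CD14 was read by flow cytometry.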

CCCCCCCCCCCCC#CC#CCCCCCCCCC(=O)NC(COCCC(=O)NCCOCCOCCOCCO[C@H]1O[C@H](CO)[C@@H](O)[C@H](O)[C@@H]1O)(COCCC(=O)NCCOCCOCCOCCO[C@H]1O[C@H](CO)[C@@H](O)[C@H](O)[C@@H]1O)COCCC(=O)NCCOCCOCCOCCO[C@H]1O[C@H](CO)[C@@H](O)[C@H](O)[C@@H]1O
inactive: inhibition (Dendritic cell [4]) | inhibition (Dendritic cell [5]) | inhibition (Dendritic cell [6])
active: Activity (Dendritic cell [1]) | inhibition (Dendritic cell [2]) | inhibition (Dendritic cell [3]) | inhibition (Dendritic cell [7])
